Measured values of several laboratories.
Target: LIM domain kinase 1 (LIMK1, Homo sapiens, UniProt P53667)

Cc1nn(C)cc1-c1nc2c(N3CCN(Cc4ccc(Cl)cc4)CC3)c(Cl)cnc2[nH]1 — remaining binding (binding, competition with immobilised ligand; 1 µM): 58%
Cn1cc(-c2cc(F)cc(N3CCn4c(cc5c4CCCC5)C3=O)c2CO)cc(Nc2ccc(N3CCN(C4COC4)CC3)cn2)c1=O — inhibition (enzyme activity, inhibitor; 0.1 µM): 2%
Nc1ncc(-c2nc(N3CCOCC3)nc(N3CCOCC3)n2)c(C(F)F)n1 — remaining binding (binding, competition with immobilised ligand; 10 µM): 86%
N#CC1(c2ccccn2)CCN(Cc2cc(C(=O)O)c(=O)n3ccccc23)CC1 — remaining binding (cell-free assay, competition with immobilised ligand; 1 µM): 100%
Cn1cc(-c2cccc(N3CCc4c(sc5c4CC(C)(C)C5)C3=O)c2CO)cc(Nc2ccncn2)c1=O — inhibition (enzyme activity, inhibitor; 1 µM): 9%
COc1cc(Nc2ncc(F)c(Nc3ccc4c(n3)NC(=O)C(C)(C)O4)n2)cc(OC)c1OC — inhibition (binding, competition with immobilised ligand; 10 µM): 85%
CC(C)(C)c1cc(C=C(C#N)C#N)cc(Br)c1O — remaining activity (enzyme activity, inhibitor; 0.5 µM): 98.5%
COc1ncccc1-c1cnn2ccc(N3CCN(C(=O)OC(C)C)CC3)nc12 — remaining binding (binding, competition with immobilised ligand; 1 µM): 100%
O=c1[nH]c2ccccc2n1C1CCN(Cc2ccc(-c3[nH]c4cc5ncnc5cc4nc3-c3ccccc3)cc2)CC1 — remaining signal (cell-free assay; 0.5 µM): 110%
Cn1cncc1[C@](O)(COc1ccc(C#N)cc1-c1ccc(OC(F)(F)F)cc1)c1ccc(C#N)cc1 — remaining binding (cell-free assay, competition with immobilised ligand; 1 µM): 89%
